Measured values published in the array DNA melting data of Ke et al. (doi:10.1101/2024.01.08.574731).

Columns and labels:
[1] = melting temperature; fluorescence melt of hairpins on a sequencing array, two-state fit, raised by 9.35 °C to match UV melts; settings: sodium 0.088 M
In short: (§1)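 Folding enthalpy and melting temperature come from bootstrapped two-state fits to Cy3 fluorescence of library hairpins carrying annealed Cy3 and quencher oligos on a sequenced MiSeq flow cell. Imaging was done in 50 mM Na-HEPES pH 8.0, 25 mM NaCl, stepping by 2.5 °C up to 60 °C, and signals were normalised to pre-quench Cy3 and to control constructs. Results of four replicates were combined by inverse variance, and fitted temperatures were raised by 9.35 °C to match UV melts.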

[2] = folding enthalpy; higher = less favourable; fluorescence melt of hairpins on a sequencing array, two-state fit; settings: sodium 0.088 M
In short: as §1

Row | Sequence | Tm [1] | folding enthalpy [2]
1 | GGGTTAGGAAACTGACCC ((((.((....)).)))) | 50 °C | -34.6 kcal/mol
2 | GGAGGGCGAAAGCCGTCC (((.(((....))).))) | 67 °C | -21 kcal/mol
3 | GAGCGAGAAATCGCTC ((((((....)))))) | 67.4 °C | -30.4 kcal/mol
4 | GAGATGGAAACATCTC ((((((....)))))) | 53.5 °C | -37 kcal/mol
5 | GATCCAAGATTGGATC ((((((....)))))) | 50.3 °C | -40 kcal/mol
6 | GATCCTACCAGGATC ((((((...)))))) | 54.9 °C | -39.6 kcal/mol
7 | GTTGCCGAAAGGCAGAAC ((((((....)))..))) | 37.3 °C | -8.61 kcal/mol
8 | GCCATAGGAAACTGTGGC ((((.((....)).)))) | 52.2 °C | -39.1 kcal/mol
9 | GATCTTTGCTAAGATC ((((((....)))))) | 46 °C | -35.8 kcal/mol
10 | GCGTAGGGAAACTTACGC (((((.(....).))))) | 50.4 °C | -39.4 kcal/mol
11 | GACTCCGGAAACGGAGCC (.(((((....))))).) | 50.5 °C | -13.6 kcal/mol
12 | GTAGTGGCGAAAGCCTAC (((..(((....)))))) | 35.4 °C | -11.6 kcal/mol
13 | GCTACGCGAAAGCGAGC (((.(((....)))))) | 56.5 °C | -15.8 kcal/mol
14 | GATCCAGTCATGGATC ((((((....)))))) | 58.3 °C | -39.8 kcal/mol
15 | GGGAATGGAAACGTTCCC (((((.(....).))))) | 50.6 °C | -38 kcal/mol
16 | GATCTAATGTTAGATC ((((((....)))))) | 40.2 °C | -34.3 kcal/mol
17 | GATCGCCCCGGCGATC ((((((....)))))) | 69.2 °C | -33 kcal/mol
18 | GATCGGCCCCCGATC ((((((...)))))) | 56 °C | -44.9 kcal/mol
19 | GATGCGGGAAACCGCACC (.(((((....))))).) | 42.9 °C | -11.3 kcal/mol

Row | Sequence | Tm [1] | folding enthalpy [2]
20 | GCACCGGGAAACCAGTGC ((((.((....)).)))) | 49.4 °C | -32.1 kcal/mol
21 | GGCTAGAAATAGCC (((((....))))) | 51.5 °C | -24.6 kcal/mol
22 | GCACACGAAAGTGTTTGC ((((((....)))..))) | 39.6 °C | -13.7 kcal/mol
23 | GATCGTCATGACGATC ((((((....)))))) | 61.4 °C | -40.3 kcal/mol
24 | GATCCAAACTGGATC ((((((...)))))) | 50.4 °C | -43 kcal/mol
25 | GATCAAACTCTTGATC ((((((....)))))) | 40.5 °C | -33.9 kcal/mol
26 | GATTGACGAAAGTCTATC (((.(((....))).))) | 46.1 °C | -26.2 kcal/mol
27 | GTGAAAGCGAAAGCTCAC (((..(((....)))))) | 47.6 °C | -23.9 kcal/mol
28 | GTAGCAGGAAACTACTAC ((((.((....)).)))) | 35 °C | -24.4 kcal/mol
29 | GATAACGAAAGTTGTATC ((((((....)))..))) | 26.9 °C | -18.9 kcal/mol
30 | GATCCTATGAAGGATC ((((((....)))))) | 51 °C | -34 kcal/mol
31 | GCAAACGAAAGTTCTGC ((((((....))).))) | 37.2 °C | -20.5 kcal/mol
32 | GTATCGGGAAACCGACAC ((.((((....)))).)) | 39.3 °C | -19.5 kcal/mol
33 | GACTCGGGAAACCGAATC ((.((((....)))).)) | 35.4 °C | -18.2 kcal/mol
34 | GATCCTCAGCAGGATC ((((((....)))))) | 48.8 °C | -33.2 kcal/mol
35 | GATCCGAGGTCGGATC ((((((....)))))) | 58.3 °C | -38.8 kcal/mol
36 | CGTGGACGGAAACGTACG (((..(((....)))))) | 36.6 °C | -20.3 kcal/mol
37 | GATCTTCGTCAAGATC ((((((....)))))) | 40.7 °C | -33.5 kcal/mol
38 | GTGAGTGCGAAAGCACAC (((..(((....)))))) | 48.6 °C | -12.5 kcal/mol
